ChEMBL document CHEMBL1136869, “2-Cyclohexylcarbonylbenzimidazoles as potent, orally available and brain-penetrable opioid receptor-like 1 (ORL1) antagonists” (Bioorg Med Chem Lett, 2009)
Calls of active or inactive are those of the source. The calls are words filed in the database; no cut-off is given here.

Columns and labels:
[1] = Metabolic stability in human liver microsomes assessed as parent compound remaining at 1 uM after 30 mins; format: ADME, Microsome; details: read-out: Stability
Nociceptin receptor [2] = molecular target: T1, Nociceptin receptor (Homo sapiens, UniProt P41146); test: Displacement of [125I]Tyr14-NC/OFQ from ORL1 receptor
T1 sequence (P41146 whole entry): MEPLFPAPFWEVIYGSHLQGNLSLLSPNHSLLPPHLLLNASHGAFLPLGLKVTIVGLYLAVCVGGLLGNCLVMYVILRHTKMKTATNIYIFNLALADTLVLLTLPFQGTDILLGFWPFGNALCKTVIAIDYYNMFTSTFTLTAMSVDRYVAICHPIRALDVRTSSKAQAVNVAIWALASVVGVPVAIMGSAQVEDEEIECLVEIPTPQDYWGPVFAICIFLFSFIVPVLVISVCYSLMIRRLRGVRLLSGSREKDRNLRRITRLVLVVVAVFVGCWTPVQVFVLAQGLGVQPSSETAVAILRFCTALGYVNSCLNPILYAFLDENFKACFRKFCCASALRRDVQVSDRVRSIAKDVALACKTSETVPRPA

[3] = Distribution coefficient, log D at pH 7.4 by shake flask method; format: physicochemical; details: octanol/water
Nociceptin receptor [4] = molecular target: T1, Nociceptin receptor; test: Antagonist activity against ORL1 receptor by [S35]GTPgammaS binding; format: functional
[5] = molecular target: Voltage-gated inwardly rectifying potassium channel KCNH2 (Homo sapiens, UniProt Q12809); test: Displacement of [35S]MK499 from human ERG expressed in HEK293 cells
Sequence of Voltage-gated inwardly rectifying potassium channel KCNH2 (Q12809 whole entry): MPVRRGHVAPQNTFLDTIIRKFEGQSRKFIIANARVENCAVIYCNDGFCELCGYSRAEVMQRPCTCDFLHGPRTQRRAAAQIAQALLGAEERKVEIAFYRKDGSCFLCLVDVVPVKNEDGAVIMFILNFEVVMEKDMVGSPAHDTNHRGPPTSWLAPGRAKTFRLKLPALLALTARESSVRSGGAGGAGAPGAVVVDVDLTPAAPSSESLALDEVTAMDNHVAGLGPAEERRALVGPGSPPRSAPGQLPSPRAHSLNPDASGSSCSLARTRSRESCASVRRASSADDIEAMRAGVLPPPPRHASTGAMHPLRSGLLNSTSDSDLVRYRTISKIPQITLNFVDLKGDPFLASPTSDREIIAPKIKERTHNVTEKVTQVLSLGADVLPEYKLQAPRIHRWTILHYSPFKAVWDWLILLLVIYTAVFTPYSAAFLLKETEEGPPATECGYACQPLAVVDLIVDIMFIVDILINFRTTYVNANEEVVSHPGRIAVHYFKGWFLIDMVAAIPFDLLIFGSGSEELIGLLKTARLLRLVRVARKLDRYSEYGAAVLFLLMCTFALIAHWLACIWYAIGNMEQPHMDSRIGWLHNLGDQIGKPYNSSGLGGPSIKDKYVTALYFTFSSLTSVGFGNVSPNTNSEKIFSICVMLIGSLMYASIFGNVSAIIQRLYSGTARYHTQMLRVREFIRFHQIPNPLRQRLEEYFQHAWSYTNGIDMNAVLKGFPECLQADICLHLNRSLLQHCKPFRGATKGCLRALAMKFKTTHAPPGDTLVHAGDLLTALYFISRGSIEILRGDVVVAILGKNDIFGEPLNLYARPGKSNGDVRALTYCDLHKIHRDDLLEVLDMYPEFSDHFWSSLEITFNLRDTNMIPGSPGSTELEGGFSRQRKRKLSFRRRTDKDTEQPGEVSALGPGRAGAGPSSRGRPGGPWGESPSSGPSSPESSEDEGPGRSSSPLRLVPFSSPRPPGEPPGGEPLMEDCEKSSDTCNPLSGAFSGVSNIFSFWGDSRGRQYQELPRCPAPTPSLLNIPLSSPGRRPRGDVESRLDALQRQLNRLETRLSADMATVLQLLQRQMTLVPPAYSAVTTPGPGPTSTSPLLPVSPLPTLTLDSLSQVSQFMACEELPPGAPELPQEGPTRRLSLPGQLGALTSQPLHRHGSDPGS

[6] = Clearance in dog at 3 mg/kg, po and 1 mg/kg, iv; format: ADME, organism-based, Canis lupus familiaris; details: in vivo
[7] = Ratio of drug level in brain to plasma of mouse at 3 mg/kg, sc after 30 mins; format: ADME, organism-based; design: dose 3 mg/kg, route subcutaneous
Outline: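 Mice dosed subcutaneously at 3 mg/kg; brain and plasma sampled 30 min after dosing. Brain level measured as nmol/g tissue alongside plasma concentration; value is the brain-to-plasma (b/p) ratio of these two levels.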

Mu-type opioid receptor = Mu-type opioid receptor (Homo sapiens, UniProt P35372); test: Displacement of [3H]diprenorphin from human mu opioid receptor expressed in CHO cells; format: cell-based
Sequence of Mu-type opioid receptor (P35372 whole entry): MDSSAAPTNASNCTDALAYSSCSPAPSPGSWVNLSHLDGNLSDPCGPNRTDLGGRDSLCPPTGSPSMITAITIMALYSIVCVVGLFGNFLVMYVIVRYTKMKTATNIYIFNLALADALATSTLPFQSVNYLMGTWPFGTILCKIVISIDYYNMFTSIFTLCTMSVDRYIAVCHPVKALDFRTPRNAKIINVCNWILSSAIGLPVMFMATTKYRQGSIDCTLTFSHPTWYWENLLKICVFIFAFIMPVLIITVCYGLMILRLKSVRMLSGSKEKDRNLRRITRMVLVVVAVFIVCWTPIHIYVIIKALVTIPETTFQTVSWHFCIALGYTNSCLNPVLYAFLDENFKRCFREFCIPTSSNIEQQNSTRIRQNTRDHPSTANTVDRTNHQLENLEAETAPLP
Outline: (§1)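 Radioligand displacement in CHO cells stably expressing cloned human opioid receptors: [3H]diprenorphin for mu and [3H]U69593 for kappa. IC50 values were reported.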

[8] = Cmax in dog at 10 mg/kg, iv; format: ADME, organism-based, Canis lupus familiaris; design: dose 10 mg/kg, route intravenous; details: in vivo
[9] = molecular target: Cannabinoid receptor 2 (Homo sapiens) (UniProt P34972); test: Inhibition of CB2 receptor at 10 uM
Sequence of Cannabinoid receptor 2 (Homo sapiens) (P34972 whole entry): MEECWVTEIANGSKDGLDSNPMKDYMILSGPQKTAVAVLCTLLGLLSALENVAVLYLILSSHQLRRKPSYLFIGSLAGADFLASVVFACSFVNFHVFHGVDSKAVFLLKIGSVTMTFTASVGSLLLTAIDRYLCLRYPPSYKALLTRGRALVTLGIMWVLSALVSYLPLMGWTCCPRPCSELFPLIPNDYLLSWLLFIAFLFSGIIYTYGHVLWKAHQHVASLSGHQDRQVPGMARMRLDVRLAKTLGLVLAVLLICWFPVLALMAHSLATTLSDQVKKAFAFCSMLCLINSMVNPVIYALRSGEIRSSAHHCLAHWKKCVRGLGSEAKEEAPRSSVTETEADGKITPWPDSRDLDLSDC

Brain [10] = test: Drug level in mouse brain at 3 mg/kg, sc after 30 mins; format: ADME, organism-based; design: dose 3 mg/kg, route subcutaneous; details: in vivo, 0.5 h
[11] = Half life in rat at 3 mg/kg, po and 1 mg/kg, iv; format: ADME, organism-based; details: in vivo
[12] = molecular target: Histamine H3 receptor (Homo sapiens) (UniProt Q9Y5N1); test: Inhibition of histamine H3 receptor at 10 uM
Sequence of Histamine H3 receptor (Homo sapiens) (Q9Y5N1 whole entry): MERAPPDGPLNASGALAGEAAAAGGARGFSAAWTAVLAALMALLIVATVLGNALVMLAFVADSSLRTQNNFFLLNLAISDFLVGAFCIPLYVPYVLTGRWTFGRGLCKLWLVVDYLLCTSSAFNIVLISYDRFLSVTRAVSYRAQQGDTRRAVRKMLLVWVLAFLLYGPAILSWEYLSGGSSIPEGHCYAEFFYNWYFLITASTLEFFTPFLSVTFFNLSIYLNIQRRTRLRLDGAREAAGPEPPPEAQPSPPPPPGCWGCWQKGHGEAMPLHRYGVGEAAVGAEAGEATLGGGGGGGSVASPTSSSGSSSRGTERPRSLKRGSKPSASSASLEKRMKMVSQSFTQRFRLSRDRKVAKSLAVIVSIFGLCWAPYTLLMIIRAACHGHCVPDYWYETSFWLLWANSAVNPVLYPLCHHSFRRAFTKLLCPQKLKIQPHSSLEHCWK

[13] = Clearance in rat at 3 mg/kg, po and 1 mg/kg, iv; format: ADME, organism-based; details: in vivo
[14] = molecular target: Delta-type opioid receptor (Homo sapiens, UniProt P41143); test: Displacement of [3H]naltrindole from human delta opioid receptor expressed in CHO cells
Sequence of Delta-type opioid receptor (P41143 whole entry): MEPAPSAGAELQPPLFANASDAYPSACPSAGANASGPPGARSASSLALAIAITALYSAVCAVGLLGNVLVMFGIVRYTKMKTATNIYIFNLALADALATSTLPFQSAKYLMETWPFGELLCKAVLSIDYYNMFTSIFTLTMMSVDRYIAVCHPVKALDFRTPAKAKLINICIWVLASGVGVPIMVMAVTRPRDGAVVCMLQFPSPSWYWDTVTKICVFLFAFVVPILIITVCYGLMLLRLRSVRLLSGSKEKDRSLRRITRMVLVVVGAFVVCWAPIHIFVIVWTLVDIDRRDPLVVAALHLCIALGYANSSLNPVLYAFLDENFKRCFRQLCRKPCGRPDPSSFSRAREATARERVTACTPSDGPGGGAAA

[15] = Oral bioavailability in dog at 3 mg/kg; format: ADME, organism-based, Canis lupus familiaris; details: in vivo
[16] = Half life in dog at 3 mg/kg, po and 1 mg/kg, iv; format: ADME, organism-based, Canis lupus familiaris; details: in vivo
[17] = Oral bioavailability in monkey at 3 mg/kg; format: ADME, organism-based, Macaca mulatta; details: rhesus monkey, in vivo
[18] = Inhibition of adrenergic alpha1 receptor at 10 uM
[19] = molecular target: T2, High affinity choline transporter 1 (Homo sapiens) (UniProt Q9GZV3); test: Inhibition of choline transporter at 10 uM
T2 sequence (whole entry): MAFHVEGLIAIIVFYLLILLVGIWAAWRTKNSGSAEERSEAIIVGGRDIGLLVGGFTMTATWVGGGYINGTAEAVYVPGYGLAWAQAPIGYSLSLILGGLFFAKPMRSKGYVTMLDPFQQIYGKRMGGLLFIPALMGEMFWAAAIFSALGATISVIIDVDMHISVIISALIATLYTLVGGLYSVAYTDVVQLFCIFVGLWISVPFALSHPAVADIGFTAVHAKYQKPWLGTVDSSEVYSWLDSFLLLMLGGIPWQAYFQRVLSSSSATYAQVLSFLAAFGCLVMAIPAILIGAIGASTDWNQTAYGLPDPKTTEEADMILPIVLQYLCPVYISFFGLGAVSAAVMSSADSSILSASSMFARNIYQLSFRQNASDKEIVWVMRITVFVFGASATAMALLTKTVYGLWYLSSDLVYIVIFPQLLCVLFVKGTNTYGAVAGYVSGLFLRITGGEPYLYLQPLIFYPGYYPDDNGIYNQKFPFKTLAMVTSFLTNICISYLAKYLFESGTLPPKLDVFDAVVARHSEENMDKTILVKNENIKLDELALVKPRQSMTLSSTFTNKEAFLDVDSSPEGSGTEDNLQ

[20] = Oral bioavailability in rat at 3 mg/kg; format: ADME, organism-based; details: in vivo
[21] = Plasma concentration in mouse at 3 mg/kg, sc after 30 mins; format: ADME, organism-based; design: dose 3 mg/kg, route subcutaneous
Canis familiaris = test: Toxic effect in anesthetized dog assessed as incidence of cardiovascular events at 10 mg/kg, iv; format: toxicity, organism-based, Canis lupus familiaris; design: dose 10 mg/kg, route intravenous; details: in vivo
[22] = Half life in monkey at 3 mg/kg, po and 1 mg/kg, iv; format: ADME, organism-based, Macaca mulatta; details: rhesus monkey, in vivo
Rattus norvegicus = test: Antihyperalgesic activity in rat assessed as inhibition of carrageenan-induced hyperalgesia at 30 mg/kg, sc after 1 hr; format: functional, organism-based; design: dose 30 mg/kg
Outline: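 Rats received carrageenin (0.15 ml, 3%) by intraplantar injection 3 h before testing. Compound was given sc, and testing followed 1 h later. Responses to a noxious mechanical stimulus were scored, with significance set at P < 0.05.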

[23] = molecular target: T3, Alpha-1D adrenergic receptor (Homo sapiens) (UniProt P25100); test: Inhibition of adrenergic Alpha-1D receptor at 10 uM
T3 sequence (whole entry): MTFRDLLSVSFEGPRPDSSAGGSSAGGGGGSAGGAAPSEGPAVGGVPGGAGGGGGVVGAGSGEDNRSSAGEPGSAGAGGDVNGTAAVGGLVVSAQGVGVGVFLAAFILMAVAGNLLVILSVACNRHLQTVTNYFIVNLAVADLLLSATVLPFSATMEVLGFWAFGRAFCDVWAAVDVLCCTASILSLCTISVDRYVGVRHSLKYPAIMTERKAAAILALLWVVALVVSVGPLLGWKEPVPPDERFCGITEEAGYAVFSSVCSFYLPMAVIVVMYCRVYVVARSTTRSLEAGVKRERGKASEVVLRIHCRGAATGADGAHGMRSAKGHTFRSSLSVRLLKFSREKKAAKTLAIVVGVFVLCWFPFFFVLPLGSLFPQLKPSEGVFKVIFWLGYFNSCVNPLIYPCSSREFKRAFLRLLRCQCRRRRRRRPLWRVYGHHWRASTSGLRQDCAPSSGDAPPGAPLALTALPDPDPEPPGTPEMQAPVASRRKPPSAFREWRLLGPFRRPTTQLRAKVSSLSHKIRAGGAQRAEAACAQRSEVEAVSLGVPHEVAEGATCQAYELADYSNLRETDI

[24] = Clearance in monkey at 3 mg/kg, po and 1 mg/kg, iv; format: ADME, organism-based, Macaca mulatta; details: rhesus monkey, in vivo
[25] = molecular target: Kappa-type opioid receptor (Homo sapiens, UniProt P41145); test: Displacement of [3H]U69593 from human kappa opioid receptor expressed in CHO cells; format: cell-based; outline: as §1
Sequence of Kappa-type opioid receptor (P41145 whole entry): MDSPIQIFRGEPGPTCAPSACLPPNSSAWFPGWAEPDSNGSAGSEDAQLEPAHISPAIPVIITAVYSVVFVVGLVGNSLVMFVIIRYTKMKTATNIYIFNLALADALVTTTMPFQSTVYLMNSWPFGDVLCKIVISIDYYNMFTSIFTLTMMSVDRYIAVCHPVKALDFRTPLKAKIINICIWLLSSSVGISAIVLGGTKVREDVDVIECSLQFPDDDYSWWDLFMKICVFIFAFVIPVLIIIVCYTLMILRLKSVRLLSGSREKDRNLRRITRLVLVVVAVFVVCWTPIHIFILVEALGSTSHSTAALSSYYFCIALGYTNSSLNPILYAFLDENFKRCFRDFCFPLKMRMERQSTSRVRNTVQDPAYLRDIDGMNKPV

Brain [26] = test: Drug level in mouse brain at 30 mg/kg, po after 1 hr; format: ADME, organism-based; design: dose 30 mg/kg, route oral; details: in vivo
[27] = Drug level in mouse plasma at 30 mg/kg, po after 1 hr; format: ADME, organism-based; design: dose 30 mg/kg, route oral
[28] = Ratio of drug level in mouse brain to plasma at 30 mg/kg, po after 1 hr; format: ADME, organism-based; design: dose 30 mg/kg, route oral

CCN1CCN(c2cc3[nH]c(C(=O)[C@]4(CC)CC[C@@](C)(O)CC4)nc3cc2Cl)CC1 showed a remaining at 0.5 h, 1 µM [1] of 57%, an IC50 (Nociceptin receptor [2]) of 0.8 nM and a logD [3] of 3.6. The IC50 (Nociceptin receptor [4]) was 2.4 nM.

CCN1CCN(c2cc3[nH]c(C(=O)[C@]4(C)CC[C@](C)(O)CC4)nc3cc2Cl)CC1 gave an IC50 [5] of 3100 nM and an IC50 (Nociceptin receptor [2]) of 27 nM.

For CCN1CCN(c2cc3[nH]c(C(=O)[C@]4(C)CC[C@@](C)(O)CC4)nc3cc2Cl)CC1, the clearance [6] was 34 mL/min/kg, the Kp at 0.5 h [7] was 2.02 and the IC50 (Mu-type opioid receptor) was > 10000 nM. It also gave a Cmax [8] of 10.7 µM, an inhibition [9] of 73% and a Drug uptake (Brain [10]) of 2.21 nmol/g. It also gave a half-life [11] of 0.62 h, an inhibition [12] of 50% and a clearance [13] of 77 mL/min/kg. For the same compound, the IC50 [14] was > 10000 nM, the bioavailability [15] was 38% and the remaining at 0.5 h, 1 µM [1] was 82%. It also gave a half-life [16] of 3.5 h, a bioavailability [17] of 8% and an IC50 [5] of 20000 nM. The inhibition [18] was 72%, the inhibition [19] was 62% and the bioavailability [20] was 15%. The concentration at 0.5 h [21] was 1.08 µM, the Activity (Canis familiaris) was “Non-toxic” and the half-life [22] was 4 h. The Activity (Rattus norvegicus) was “Active”, the inhibition [23] was 74% and the clearance [24] was 22 mL/min/kg. For the same compound, the logD [3] was 3.1, the IC50 (Nociceptin receptor [4]) was 1.3 nM and the IC50 [25] was 1400 nM.

CCN1CCN(c2cc3[nH]c(C(=O)[C@]4(C)CC[C@@H](NC(=O)OC)CC4)nc3cc2Cl)CC1 gave a remaining at 0.5 h, 1 µM [1] of 74%, an IC50 [5] of 4900 nM and an IC50 (Nociceptin receptor [2]) of 5.7 nM. The logD [3] was 3.7 and the IC50 (Nociceptin receptor [4]) was 7.5 nM.

CCN1CCN(c2cc3[nH]c(C(=O)[C@]4(C)CC[C@@H](NC(=O)OC)CC4)nc3cc2C)CC1 showed a remaining at 0.5 h, 1 µM [1] of 71%, an IC50 [5] of 3000 nM and an IC50 (Nociceptin receptor [2]) of 2 nM. For the same compound, the logD [3] was 3.1 and the IC50 (Nociceptin receptor [4]) was 5.3 nM.

Compound CCN1CCN(c2cc3[nH]c(S[C@]4(C)CC[C@@H](NC(=O)OC)CC4)nc3cc2Cl)CC1 has a Drug uptake (Brain [26]) of 1.11 nmol/g, a concentration at 1 h [27] of 22.2 µM and a Kp at 1 h [28] of 0.05.

For CCN1CCN(c2cc3[nH]c(C(=O)C4(C)CCC(=O)CC4)nc3cc2Cl)CC1, the IC50 [5] was 8500 nM, the IC50 (Nociceptin receptor [2]) was 9.9 nM and the logD [3] was 3. The IC50 (Nociceptin receptor [4]) was 38 nM.

Compound CCN1CCN(c2cc3[nH]c(S[C@]4(C)CC[C@@H](N(C)C(C)=O)CC4)nc3cc2Cl)CC1 has a Drug uptake (Brain [26]) of 0.38 nmol/g, a concentration at 1 h [27] of 4.56 µM and a Kp at 1 h [28] of 0.09.
